Test results reported in ChEMBL document CHEMBL1127318, “Hypoxia-selective antitumor agents. 8. Bis(nitroimidazolyl)alkanecarboxamides: a new class of hypoxia-selective cytotoxins and hypoxic cell radiosensitisers” (J Med Chem, 1994).

Columns and labels:
[1] = system: CHO-AA8; assay: Concentration required to reduce AA8 cell numbers to 50% of controls in a growth inhibition microassay; format: functional, cell-based; conditions: Cricetulus griseus
Method in brief: (§1)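 Cells kept as log-phase monolayers in antibiotic-free Alpha MEM with 10% heat-inactivated FCS. Per well: 200 AA8, 300 UV4, 50 EMT6 or 1000 FME cells. Drug added 24 h after seeding and removed after 18 h. Cell mass (protein, methylene blue absorbance) read 72–78 h after washout. IC50 = concentration giving 50% of the mean of eight controls on the same plate.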

[2] = system: CHO-AA8; assay: Compound concentration required to reduce cell survival to 10% of control values under hypoxic condition; format: cell-based, Cricetulus griseus; conditions: chinese hamster
Method in brief: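 Chinese hamster AA8 cells at plateau phase, 10⁶/mL, in magnetically stirred 10-mL suspensions. Gassed continuously with 5% CO₂ in N₂ (hypoxic) or in air (aerobic); cells and drug preequilibrated under the gas for 60 min. Clonogenic plating efficiency read every 0.5–1 h for up to 8 h at several drug concentrations. Concentration × time for 10% survival (CT10) estimated at each concentration.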

[3] = Partition coefficient (logP); format: physicochemical; conditions: octanol/water
Method in brief: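 log P octanol computed with CLOGP rather than measured.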

[4] = system: FME; assay: Aerobic cytotoxicity against human melanoma FME cells in a growth inhibition microassay; format: functional; method in brief: as §1
[5] = The ratio of aerobic CT10 to hypoxic CT10.; format: functional
Method in brief: (§2)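 Clonogenic assay on stirred plateau-phase AA8 suspensions (10⁶/mL), gassed with 5% CO₂ in air or in N₂ after 60 min preequilibration. Survival sampled every 0.5–1 h up to 8 h at several drug concentrations. CT10 taken at each concentration. Interpolated aerobic CT10 divided by hypoxic CT10 at the same time; ranges cover 1–8 h exposure.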

[6] = system: EMT6; assay: Aerobic cytotoxicity against murine mammary carcinoma EMT6 cells in a growth inhibition microassay; format: functional, Mus musculus; method in brief: as §1
[7] = system: UV4; assay: Aerobic cytotoxicity against UV4 cells in a growth inhibition microassay; format: functional, Cricetulus griseus; method in brief: as §1
[8] = (§3) In vitro therapeutic index (aerobic IC50 / hypoxic C1.6); format: cell-based, Cricetulus griseus; conditions: chinese hamster, CHO-AA8 cells; read-out: TI
Method in brief: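 Hypoxic C1.6: stirred AA8 gassed with 5% CO₂/N₂ 60 min, drug 30 min, ⁶⁰Co irradiation at 37 °C (~2 Gy/min). D10 from linear-quadratic fit; concentration giving SER 1.6 interpolated. Index = IC50/C1.6.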

[9] = Ratio of mean intracellular to extracellular compound concentration determined under hypoxic conditions 30 mins after exposure to compound at C1.6 concentration; format: functional, cell-based
Method in brief: (§4)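 AA8 suspension (10⁷ cells) made hypoxic with 5% CO₂ in N₂, exposed 30 min at 37 °C to drug at the C1.6. Supernatant and lysed pellet extracted in MeCN. Assayed by C18 HPLC (formate pH 4.5/MeCN gradient, 320 nm), corrected for spiked recoveries. Intracellular level from 11.6 µL cell water/10⁷ cells, with [¹⁴C]sucrose and ³H₂O spaces. Result expressed as Ci/Ce.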

[10] = The ratio of aerobic CT10 to hypoxic CT10; format: functional; method in brief: as §2
[11] = system: CHO-AA8; assay: Average intracellular compound concentration where the hypoxia sensitizer enhancement ratio (SER)=1.6; format: functional, Cricetulus griseus
Method in brief: (§5)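 Hypoxic stirred AA8 suspensions (10⁷ cells) incubated 30 min at the C1.6 concentration. Cells and supernatant separated by centrifugation and extracted into MeCN. Drug measured by C18 HPLC with formate pH 4.5/MeCN gradient, absorbance 320 nm. Values corrected for recovery using spiked medium or lysed pellets. Mean intracellular concentration calculated assuming 11.6 µL cell water and 1.1 µL pellet extracellular water per 10⁷ cells.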

[12] = system: CHO-AA8; assay: Average intracellular compound concentration where the sensitizer enhancement ratio (SER)=1.6 under hypoxia; format: functional, Cricetulus griseus; method in brief: as §5
[13] = system: CHO-AA8; assay: Average intracellular compound concentration when the hypoxic SER=1.6.; format: functional, Cricetulus griseus; method in brief: as §5
[14] = system: CHO-AA8; assay: Compound concentration at which sensitizer enhancement ratio =1.6 under hypoxia.; format: functional, Cricetulus griseus
Method in brief: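 Stirred AA8 suspensions gassed 60 min with 5% CO2 in N2. Drug added 30 min before ⁶⁰Co irradiation at 37 °C (ca. 2 Gy/min, typically 6 Gy steps). Clonogenic survival taken against unirradiated cells from the same culture. Linear-quadratic fit gives D10; SER = D10 without/with drug, determined over a range of concentrations to estimate C1.6. Only concentrations with minimal drug toxicity during irradiation were used.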

[15] = Ratio of mean intracellular to extracellular compound concentration determined under hypoxic condition.; format: functional, cell-based; method in brief: as §4
[16] = system: CHO-AA8; assay: as §3; format: functional, Cricetulus griseus
Method in brief: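 C1.6 is the concentration giving SER 1.6 in hypoxic stirred AA8 suspensions exposed to drug for 30 min before ⁶⁰Co irradiation at 37 °C.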

Structure (SMILES) | IC50 [1] | CT10 [2] | logP [3] | Hypersensitivity factor [4] | Ratio [5] | Hypersensitivity factor [6] | Hypersensitivity factor [7] | selectivity ratio [8] | Uptake ratio [9] | Ratio [10] | C1.6 [11] | C1.6 [12] | C1.6 [13] | C1.6 [14] | Uptake ratio [15] | TI [16]
O=C(CCn1ccnc1[N+](=O)[O-])NCCCn1ccnc1[N+](=O)[O-] | 6.1 mM | 2.5 mM-hr | -1.55 | 3.9 | 6.5 | 3.5 | 1.2 | – | – | – | – | – | – | – | – | –
Cc1ncc([N+](=O)[O-])n1CCO [METRONIDAZOLE] | 23 mM | 100 mM-hr | – | 1 | – | 1 | 1 | 1.7 | 1.3 | 5 | 17.3 mM | 13.3 mM | – | – | – | –
Cc1ncc([N+](=O)[O-])n1CCNC(=O)CCCn1ccnc1[N+](=O)[O-] | 7.2 mM | 0.37 mM-hr | -1.28 | 4.6 | 8 | 1.3 | 1.4 | 11 | – | – | – | – | 0.21 mM | 0.63 mM | 0.33 | –
O=[N+]([O-])c1nccn1CC(O)CNCCBr (centres undefined) | 0.15 mM | 0.18 mM-hr | – | 1 | 20 | 1.6 | 5.9 | – | – | – | – | – | – | 0.13 mM | – | 1.1
Cc1ncc([N+](=O)[O-])n1CCNC(=O)Cn1ccnc1[N+](=O)[O-] | 4.7 mM | 11 mM-hr | -1.03 | 2.1 | 2.4 | 2.2 | 1 | 4.3 | – | – | – | – | 0.54 mM | 1.08 mM | 0.5 | –
Cc1ncc([N+](=O)[O-])n1CCNC(=O)CCCCn1ccnc1[N+](=O)[O-] | 3.8 mM | 6 mM-hr | -0.79 | 3.5 | > 7 | 1.7 | 1.2 | 4 | – | – | – | – | 0.48 mM | 0.93 mM | 0.52 | –
Cc1ncc([N+](=O)[O-])n1CCNC(=O)CCn1ccnc1[N+](=O)[O-] | 5.5 mM | 12 mM-hr | -0.99 | 2.9 | > 7 | 2.5 | 0.9 | 7.9 | – | – | – | – | 0.42 mM | 0.7 mM | 0.6 | –
